TRAIL sens C8: caspase-8 TRAIL sensitization | inhibition (viability loss, TRAIL sensitization), % at 10 µM | NB7+C8 cells + TRAIL, ATPlite viability luminescence | AID 624354 | 360,000 tested, 1% active;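 active means compounds causing at least 50% loss of cell viability in the single-dose screen, relative to plate controls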
FLuc stim CS: firefly luciferase counter-screen for stimulation assays. P08659. AID 1027. activation factor at 10 µM. 200,000 tested, under 10 active. ATPlite luciferase biochemical, luminescence, 10 min; 0 = ATP-free wells, 1 = DMSO control;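 active means luciferase activation factor, scaled between plate controls, of at least 2 with compound at 10 µM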
Target sequence (P08659 whole entry, looked up): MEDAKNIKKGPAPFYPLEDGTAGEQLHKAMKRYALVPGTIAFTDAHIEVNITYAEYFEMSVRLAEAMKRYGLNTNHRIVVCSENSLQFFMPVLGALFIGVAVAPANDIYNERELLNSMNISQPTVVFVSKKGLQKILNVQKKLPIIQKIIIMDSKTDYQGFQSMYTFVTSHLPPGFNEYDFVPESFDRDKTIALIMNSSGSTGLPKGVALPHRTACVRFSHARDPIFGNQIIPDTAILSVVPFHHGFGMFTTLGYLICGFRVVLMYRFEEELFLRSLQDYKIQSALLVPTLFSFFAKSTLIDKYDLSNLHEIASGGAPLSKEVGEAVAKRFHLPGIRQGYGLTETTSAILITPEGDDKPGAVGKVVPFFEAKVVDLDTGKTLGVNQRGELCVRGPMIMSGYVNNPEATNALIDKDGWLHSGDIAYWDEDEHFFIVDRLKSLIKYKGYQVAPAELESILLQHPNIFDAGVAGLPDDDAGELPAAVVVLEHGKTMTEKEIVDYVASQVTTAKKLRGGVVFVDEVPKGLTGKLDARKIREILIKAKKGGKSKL
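System: luciferase plus luciferin reagent, cell-free; medium: PBS as buffer for the ATP substrate; dosing: test compounds dosed from 2 mM stocks in 100% DMSO; timing: 10 min post-reagent at room temperature; measured by: luminescence measurement of luciferase light output; evaluation: luciferase activation, seen as luminescence increase over controls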
APP 5'UTR act: activates APP 5'UTR luciferase reporter; 190,000 tested, 1% active; activation, % at 2 µM; SH-SY5Y APP 5'UTR luciferase reporter, luminescence; zero percent = DMSO vehicle wells;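 active means activation above a set limit, based on mean plus 3 SD of controls, cut at about 140% in these data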
FLuc inhib CS: inhibits firefly luciferase, flagging false hits in luciferase inhibition screens | AID 1006 | inhibition, % at 10 µM | ATPLite firefly luciferase biochemical luminescence, 10 min | 200,000 tested, 1.5% active;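 active means inhibition above about 50% when tested at 10 µM, limit read from the data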
PPC-1+TRAIL kill: PPC-1 cancer cell killing with TRAIL present | 220,000 tested, 0.41% active | cell killing (% activity), % at 4 µM or 5 µM | PPC-1 cells + TRAIL, ATPLite viability luminescence;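 active means cell killing above 50% in the first pass at 4 µM, then a duplicate retest at 5 µM averaging 50% or more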;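 further: plate controls were cells with TRAIL plus DMSO for no effect and medium-only wells lacking cells for full effect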
NF-kB neuron act: raises NF-kB expression in human neuronal cells. NF-kB reporter expression; stronger effect = higher value. fold change at 12.5 µM. 190,000 tested, 1.6% active. AID 1239; in the data active means fold change above about 3.3
Numbers without * were called inactive; . = no result shown. A selection: hits, their analogues and other compounds. The true share with any hit is near 2.2%.

SMILES	TRAIL sens C8	FLuc stim CS	APP 5'UTR act	FLuc inhib CS	PPC-1+TRAIL kill	NF-kB neuron act
CCCCCc1cc(=O)oc2c(C(CCN3CCCC(C)C3)c3cc(OC)c(OC)c(OC)c3)c(OC)cc(OC)c12 (stereo not given)	46	.	.	.	12	.
COc1ccc(NC(=O)C(C2CC2)n2c(=O)c(-c3ccccc3)nc3ccccc32)cc1 (stereo not given)	0	.	.	.	.	.
Cc1cc(N/N=C/c2ccccc2)nc(NCc2ccccc2)n1	55*	0.2	34	76*	31	0.95
COC(=O)CSc1cnc2ccccc2n1	-11	1.1	-5	-11	-12	1.1
COc1cc(NS(=O)(=O)c2ccc(F)cc2)c(OC)cc1NC(=O)C1CC1	.	1.1	7	-5	7	1.2
O=C(NC1CC1)C1CCN(S(=O)(=O)c2ccc(Cl)c([N+](=O)[O-])c2)CC1	64*	.	.	.	.	.
Clc1ccc(/C=N/Nc2ncnc3ccccc23)cc1Cl	13	0.9	.	14	8	4.9*
CCCCN1C=CC(=C2N=c3cccc([N+](=O)[O-])c3=N2)C=C1	-2	1	28	1	16	1
CCn1c(-c2ccc(N)cc2)nc2ccccc21	10	1	-1	1	-18	1.1
CN(C)S(=O)(=O)c1ccc(-c2csc(N/N=C/c3ccco3)n2)cc1	72*	.	.	.	12	.
COc1ccc(-c2nc3ccc([N+](=O)[O-])cc3o2)cc1	-2	0.9	150*	6	22	2.8
COc1ccc2c(=O)c(-c3ccc(OC)c(OC)c3)coc2c1	30	0.5	34	46	7	1.9
Cc1ccc(CN(C(=O)c2cc3ccccc3oc2=O)C2CCS(=O)(=O)C2)cc1 (stereo not given)	-2	1	31	-4	9	2
COc1ccc(C=C2C(=O)c3ccccc3C2=O)cc1O	-2	0.4	9	62*	26	1.5
CCn1c(O)c(C=Nc2ccccc2)sc1=S	.	1	191*	1	-1	3.4*
CC1(C(=O)NCc2ccccc2)CN(S(C)(=O)=O)CC(=O)N1Cc1cccs1 (stereo not given)	11	.	.	.	.	.
CN1CCN(c2ccc3sc(-n4ccc5ccccc54)nc3c2)CC1	68*	.	.	.	.	.
Cc1ccc(S(=O)(=O)C[C@@H]2OC[C@H](C(C)C)N2S(=O)(=O)c2ccc(C)cc2)cc1	2	.	.	.	.	.
CCCc1cc(=O)[nH]c(SCC(=O)N2CCCc3ccccc32)n1	21	0.3	10	72*	-3	1
COc1ccc(C(=O)O/N=C(\N)c2ccccn2)c(OC)c1	62*	.	.	.	45	.
Cc1cc(C)nc(NC(=O)c2ccc3c(c2)OCO3)c1	.	0.4	18	56*	18	1.6
COc1ccc(C(=O)c2oc3ccc(OC)cc3c2N)cc1	1	1	190*	4	7	5.9*
COc1ccc(-c2cc(-c3nc4ccccn4c3NCc3ccccc3)ccc2OC)cc1	78*	.	.	.	.	.
Cc1cccc(-n2ncc3c(NCc4ccco4)ncnc32)c1	4	0.9	49	13	2	2.6
OC(Cc1ccccc1Br)c1ncc(-c2cccc(C(F)(F)F)c2)[nH]1 (stereo not given)	17	.	.	.	.	.
SMILES	TRAIL sens C8	FLuc stim CS	APP 5'UTR act	FLuc inhib CS	PPC-1+TRAIL kill	NF-kB neuron act
CC(=O)Nc1ccc(Nc2cc(C)nc3c(-c4ccccc4)cnn23)cc1	17	1	165*	0	29	0.76
Oc1ccc(C=Nc2ccc(N3CCOCC3)cc2)c(O)c1	-11	0.2	-7	78*	15	1.9
CC(=O)Nc1ccc(-c2ccnc3c2CC(C(=O)Nc2cccc(C(C)=O)c2)O3)cc1 (stereo not given)	4	.	.	.	.	.
O=S(=O)(/C(=C\c1ccc(C(F)(F)F)cc1)c1nc2ccccc2[nH]1)c1ccccc1	85*	.	.	.	.	.
CCc1nnc(NC(=O)c2sc3nc4c(cc3c2N)CCCCCC4)s1	12	0.9	12	11	-1	2
CC(C)c1ccc(NC(=O)Nc2nc(C(N)CCc3ccccc3)cs2)cc1 (stereo not given)	95*	.	.	.	.	.
Nc1nc(N)c(-c2cccc(C(F)(F)F)c2)c(Cc2cccc(C(F)(F)F)c2)n1	78*	.	.	.	.	.
N/C(=N\OC(=O)c1ccc(Cl)cc1)c1ccn[nH]1	83*	.	.	.	.	.
O=C(Nc1nc2ccccc2[nH]1)c1cccc(Cl)c1	42	.	.	.	.	.
Cc1[nH]c2ccccc2c1C(=O)CSC(=S)N1CCCCC1	35	0.5	53	55*	40	1.9
CCOc1ncccc1C(=O)OCC(=O)c1cc(C)n(Cc2ccco2)c1C	29	0.3	164*	67*	32	4.6*
O=C(Cn1ncc(Cl)c(Cl)c1=O)c1ccc2c(c1)OCCO2	89*	.	.	.	.	.
O=S1(=O)CC(N2CCC(Cc3ccccc3)CC2)CN1CCc1ccccc1 (stereo not given)	8	.	.	.	.	.
Clc1ccc(OCc2nn3c(C4CCCCC4)nnc3s2)cc1	57*	1.1	2	-7	7	0.91
CC(C)C(N)c1csc(NC(=O)Nc2ccc(OC(F)(F)F)cc2)n1 (stereo not given)	16	.	.	.	.	.
Oc1ccccc1OCc1nc2ccccc2s1	1	0.8	154*	18	44	3.4*
COc1ccc(OCCSc2ncccn2)cc1	9	0.8	160*	19	17	4.1*
COc1ccc(C(=O)Oc2c(CN3CCOCC3)cc(Cl)c3cccnc23)cc1	43	1.1	-38	-6	16	28*
O=C(Nc1ccc2nc3n(c(=O)c2c1)CCCCC3)c1cc([N+](=O)[O-])ccc1F	42	.	.	.	.	.
CC(C)c1ccc(C(=O)NN2C(=O)C3CCCCC3C2=O)cc1 (stereo not given)	23	0.2	55	80*	18	1.6
Cc1cc(N2CCN(C(C(=O)NC3CCCC3)c3ccco3)CC2)c2ccccc2n1 (stereo not given)	1	.	.	.	.	.
CC(=Nc1ccccc1)c1sc2ccccc2c1O	35	0.4	132	61*	30	6.3*
COc1ccccc1C(=O)NNC(=O)c1cccc(F)c1	21	0.6	129	43	10	2.3
O=C(Nc1nc2c(s1)CCCC2)c1ccc(Br)s1	46	0.6	146*	42	31	6.1*
CCCCOC(=O)Nc1ccc(N2CCOCC2)cc1	-3	0.9	65	12	-4	2
Cc1c(C(=O)NCc2ccc(C(C)C)cc2)sc(=O)n1Cc1ccc(S(=O)(=O)N(C)C)cc1	0	.	.	.	.	.
CSc1cccc(NC(=O)/C=C/c2ccco2)c1	6	0.8	36	21	-10	3.2
CCC(=O)Nc1cccc(NC(=O)c2cc3ccccc3o2)c1	22	0.5	89	54*	25	2.9

Screening results deposited in PubChem BioAssay by several laboratories.
